Experimental data from ChEMBL document CHEMBL1140925, “Nuclear factor-kappaB mediated inhibition of cytokine production by imidazoline scaffolds” (J Med Chem, 2009).

Key:
HeLa [1] = assay: Effect on cell cycle arrest in TNF-alpha-stimulated human HeLa cells assessed as cell aggregate level at 10 uM after 8 hrs by propidium iodide-based flow cytometry; format: functional
Blood = assay: Antiinflammatory activity in human whole blood assessed as inhibition of IL-1-beta-induced IL6 production after 18 hrs by ELISA; format: functional, tissue-based
Procedure, shortened: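 Human blood from donors with white count in the normal range, diluted 1:10 in RPMI-1640 with 10% FBS, penicillin and streptomycin. Aliquots were preincubated with vehicle (0.1% DMSO final) or compound at 10, 3, 1, 0.3 or 0.1 µM final for 2 h at 37 °C, 5% CO2. IL-1β (200 U/mL) was then added for 18 h, and plasma was collected and frozen. Cytokine was measured by ELISA.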

[2] = Cytotoxicity against human whole blood lymphocytes assessed as survival cell count in millions at 1 uM by trypan blue staining based hemocytometer
[3] = Cytotoxicity against human whole blood IL-1-beta-stimulated lymphocytes assessed as survival cell count in millions at 10 uM by trypan blue staining based hemocytometer
HeLa [4] = assay: Cell cycle arrest in TNF-alpha-stimulated human HeLa cells transfected with NFkappaB-Luc assessed as accumulation at diploid G2 phase at 0.1 uM after 8 hrs by propidium iodide-based flow cytometry; format: functional
HeLa [5] = assay: Cell cycle arrest in TNF-alpha-stimulated human HeLa cells transfected with NFkappaB-Luc assessed as accumulation at G2/G1 phase at 20 uM after 8 hrs by propidium iodide-based flow cytometry; format: functional
Procedure, shortened: (§1)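 HeLa NF-κB-luc cells (stable, hygromycin-selected) were treated with vehicle (1% DMSO) or compound at 40–0.2 µM final for 8 h at 37 °C, 5% CO2. Adherent cells were trypsinized, resuspended in PBS/50% FBS, fixed overnight in 70% ice-cold ethanol and washed with cold PBS/10% FBS, then analysed for cell cycle by flow cytometry.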

HeLa [6] = assay: Cell cycle arrest in human HeLa cells transfected with NFkappaB-Luc assessed as accumulation at G2/G1 phase at 20 uM after 8 hrs by propidium iodide-based flow cytometry; format: functional; procedure, shortened: as §1
HeLa [7] = assay: Effect on cell cycle arrest in human HeLa cells assessed as cell aggregate level at 20 uM after 8 hrs by propidium iodide-based flow cytometry; format: functional
Procedure, shortened: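 Cells were exposed to vehicle (1% DMSO) or compound for 8 h at 37 °C, 5% CO₂. They were then trypsinized, resuspended in PBS with 50% FBS, fixed overnight in ice-cold 70% ethanol, and washed twice with ice-cold PBS containing 10% FBS before flow cytometric cell-cycle analysis.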

HeLa [8] = assay: Cell cycle arrest in TNF-alpha-stimulated human HeLa cells transfected with NFkappaB-Luc assessed as accumulation at diploid G2 phase at 0.05 uM after 8 hrs by propidium iodide-based flow cytometry; format: functional
HeLa [9] = assay: Cell cycle arrest in TNF-alpha-stimulated human HeLa cells transfected with NFkappaB-Luc assessed as accumulation at G2/G1 phase at 10 uM after 8 hrs by propidium iodide-based flow cytometry; format: functional; procedure, shortened: as §1

`CCOC(=O)[C@]1(c2ccccc2)N=C(c2ccccc2)N(Cc2ccccc2)[C@@H]1c1ccccc1` (racemic) gave an Activity (HeLa [1]) of 0%, an EC50 (Blood) of 1.83 µM and an Activity [2] of 1.2 mL⁻¹. For the same compound, the Activity [3] was 1.48 mL⁻¹, the Activity (HeLa [4]) was 14.03% and the Ratio (HeLa [5]) was 1.9. The Ratio (HeLa [6]) was 1.9, the Activity (HeLa [7]) was 0% and the Activity (HeLa [8]) was 12.9%. It also gave a Ratio (HeLa [9]) of 1.91.
